Laboratory results from ChEMBL document CHEMBL2177098, “Synthesis and evaluation of novel ¹⁸F labeled 2-pyridinylbenzoxazole and 2-pyridinylbenzothiazole derivatives as ligands for positron emission tomography (PET) imaging of β-amyloid plaques” (J Med Chem, 2012).

Assays:
Spleen [1] = assay: Drug uptake in ICR mouse spleen at 370 kBq/100 ul, iv at 10 mins by gamma-counting analysis; type: ADME, organism-based; settings: in vivo
Method in brief: (§1)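 Male ICR mice (5 weeks, about 20 g) got 18F tracer in saline (370 KBq per 100 μL) via tail vein; n = 5 per time point, killed at 2, 10, 30, 60 min. Organs weighed and γ-counted; percent dose per gram wet tissue from comparison with diluted injectate aliquots.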

Kidney [2] = assay: Drug uptake in ICR mouse kidney at 370 kBq/100 ul, iv at 60 mins by gamma-counting analysis; type: ADME, organism-based; settings: in vivo, 1 h; method in brief: as §1
Brain [3] = assay: Drug uptake in wild type C57BL6 mouse brain at 370 KBq/100 ul after 1 hr by autoradiographic analysis; type: ADME, tissue-based; settings: in vitro
Method in brief: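 Paraffin brain sections from 12-month-old male control C57BL6 mice were deparaffinized through xylene and graded ethanol, then held in PBS (0.2 M, pH 7.4) for 30 min. They were incubated with the ¹⁸F tracer (370 KBq per 100 μL) for 1 h at room temperature. Sections were washed in 40% EtOH, rinsed with water for 1 min, dried, and exposed to a phosphor plate for 2 h. The same sections were then stained with thioflavin S.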

Lung [4] = assay: Drug uptake in ICR mouse lung at 370 kBq/100 ul, iv at 2 mins by gamma-counting analysis; type: ADME, organism-based; settings: in vivo; method in brief: as §1
Spleen [5] = assay: Drug uptake in ICR mouse spleen at 370 kBq/100 ul, iv at 30 mins by gamma-counting analysis; type: ADME, organism-based; settings: in vivo, 0.5 h; method in brief: as §1
Intestine [6] = assay: Drug uptake in ICR mouse intestine assessed per organ at 370 kBq/100 ul, iv at 10 mins by gamma-counting analysis; type: ADME, organism-based; settings: in vivo
Method in brief: (§2)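 Male ICR mice (5 weeks, about 20 g) got 18F tracer in saline (370 KBq per 100 μL) via tail vein; n = 5 per time point, killed at 2, 10, 30, 60 min. Organs removed and γ-counted against diluted injectate; expressed as % injected dose per organ.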

Stomach [7] = assay: Drug uptake in ICR mouse stomach assessed per organ at 370 kBq/100 ul, iv at 10 mins by gamma-counting analysis; type: ADME, organism-based; settings: in vivo; method in brief: as §2
Kidney [8] = assay: Drug uptake in ICR mouse kidney at 370 kBq/100 ul, iv at 2 mins by gamma-counting analysis; type: ADME, organism-based; settings: in vivo; method in brief: as §1
Lung [9] = assay: Drug uptake in ICR mouse lung at 370 kBq/100 ul, iv at 60 mins by gamma-counting analysis; type: ADME, organism-based; settings: in vivo, 1 h; method in brief: as §1
Brain [10] = assay: Drug uptake in ICR mouse brain at 370 kBq/100 ul, iv at 60 mins by gamma-counting analysis; type: ADME, organism-based; settings: in vivo, 1 h; method in brief: as §1
Spleen [11] = assay: Drug uptake in ICR mouse spleen at 370 kBq/100 ul, iv at 2 mins by gamma-counting analysis; type: ADME, organism-based; settings: in vivo; method in brief: as §1
Blood [12] = assay: Drug uptake in ICR mouse blood at 370 kBq/100 ul, iv at 10 mins by gamma-counting analysis; type: ADME, organism-based; settings: in vivo; method in brief: as §1
Blood [13] = assay: Drug uptake in ICR mouse blood at 370 kBq/100 ul, iv at 60 mins by gamma-counting analysis; type: ADME, organism-based; settings: in vivo, 1 h; method in brief: as §1
Stomach [14] = assay: Drug uptake in ICR mouse stomach assessed per organ at 370 kBq/100 ul, iv at 2 mins by gamma-counting analysis; type: ADME, organism-based; settings: in vivo; method in brief: as §2
Intestine [15] = assay: Drug uptake in ICR mouse intestine assessed per organ at 370 kBq/100 ul, iv at 2 mins by gamma-counting analysis; type: ADME, organism-based; settings: in vivo; method in brief: as §2
Liver [16] = assay: Drug uptake in ICR mouse liver at 370 kBq/100 ul, iv at 10 mins by gamma-counting analysis; type: ADME, organism-based; settings: in vivo; method in brief: as §1
Bone [17] = assay: Drug uptake in ICR mouse bone at 370 kBq/100 ul, iv at 30 mins by gamma-counting analysis; type: ADME, organism-based, Bone element; settings: in vivo, 0.5 h; method in brief: as §1
Brain [18] = assay: Ratio of drug uptake in brain at 2 mins to drug uptake in brain at 60 mins in ICR mouse at 370 KBq/100 ul, iv; type: ADME, organism-based; settings: in vivo
Method in brief: (§3)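 Normal male ICR mice (5 weeks, about 20 g) received the ¹⁸F tracer in saline (370 KBq per 100 μL) by tail-vein injection. Groups of n = 5 were killed at 2, 10, 30 and 60 min. Organs were removed, weighed and γ-counted against diluted aliquots of the injectate, giving % dose per gram. Stomach and intestine were expressed per organ. The brain ratio is 2 min/60 min uptake. Values are mean ± SD.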

Brain [19] = assay: Drug uptake in ICR mouse brain at 370 kBq/100 ul, iv at 10 mins by gamma-counting analysis; type: ADME, organism-based; settings: in vivo; method in brief: as §1
[20] = n-Octanol-PBS buffer partition coefficient, log D of the compound at 1.5 MBq after 3 mins at pH 7.4; type: physicochemical
Method in brief: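 The tracer was partitioned between n-octanol and PBS by vortexing for 3 min at room temperature, then centrifuged for 5 min at 3000 rpm. Samples of the octanol (50 μL) and aqueous (500 μL) layers were counted. log D is the log of the octanol/PBS counts-per-gram ratio. The octanol layer was repartitioned until values were consistent. Measured in triplicate and repeated three times.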

Lung [21] = assay: Drug uptake in ICR mouse lung at 370 kBq/100 ul, iv at 30 mins by gamma-counting analysis; type: ADME, organism-based; settings: in vivo, 0.5 h; method in brief: as §1
Bone [22] = assay: Drug uptake in ICR mouse bone at 370 kBq/100 ul, iv at 2 mins by gamma-counting analysis; type: ADME, organism-based, Bone element; settings: in vivo; method in brief: as §1
Spleen [23] = assay: Drug uptake in ICR mouse spleen at 370 kBq/100 ul, iv at 60 mins by gamma-counting analysis; type: ADME, organism-based; settings: in vivo, 1 h; method in brief: as §1
Brain [24] = assay: Drug uptake in healthy human brain at 370 KBq/100 ul after 1 hr by autoradiographic analysis; type: ADME, tissue-based; settings: in vitro
Lung [25] = assay: Drug uptake in ICR mouse lung at 370 kBq/100 ul, iv at 10 mins by gamma-counting analysis; type: ADME, organism-based; settings: in vivo; method in brief: as §1
Liver [26] = assay: Drug uptake in ICR mouse liver at 370 kBq/100 ul, iv at 2 mins by gamma-counting analysis; type: ADME, organism-based; settings: in vivo; method in brief: as §1
Kidney [27] = assay: Drug uptake in ICR mouse kidney at 370 kBq/100 ul, iv at 10 mins by gamma-counting analysis; type: ADME, organism-based; settings: in vivo; method in brief: as §1
Heart [28] = assay: Drug uptake in ICR mouse heart at 370 kBq/100 ul, iv at 10 mins by gamma-counting analysis; type: ADME, organism-based; settings: in vivo; method in brief: as §1
Heart [29] = assay: Drug uptake in ICR mouse heart at 370 kBq/100 ul, iv at 2 mins by gamma-counting analysis; type: ADME, organism-based; settings: in vivo; method in brief: as §1
Heart [30] = assay: Drug uptake in ICR mouse heart at 370 kBq/100 ul, iv at 30 mins by gamma-counting analysis; type: ADME, organism-based; settings: in vivo, 0.5 h; method in brief: as §1
Liver [31] = assay: Drug uptake in ICR mouse liver at 370 kBq/100 ul, iv at 30 mins by gamma-counting analysis; type: ADME, organism-based; settings: in vivo, 0.5 h; method in brief: as §1
[32] = Displacement of [125I]-IMPY from amyloid beta (1 to 42) fibrils after 2 hrs by gamma-counting analysis
Method in brief: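 Competition binding with aggregated Aβ1-42 fibrils and [125I]IMPY (60000−100000 cpm/100 μL) in 0.05% BSA (1 mL total); inhibitors 10⁻⁴−10^−8.5 M in ethanol. Incubated 37 °C for 2 h, then GF/B vacuum filtration with PBS (0.02 M, pH 7.4) washes and γ counting. Three repeats; IC50 converted to Ki by Cheng−Prusoff.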

Bone [33] = assay: Drug uptake in ICR mouse bone at 370 kBq/100 ul, iv at 60 mins by gamma-counting analysis; type: ADME, organism-based, Bone element; settings: in vivo, 1 h; method in brief: as §1
Blood [34] = assay: Drug uptake in ICR mouse blood at 370 kBq/100 ul, iv at 2 mins by gamma-counting analysis; type: ADME, organism-based; settings: in vivo; method in brief: as §1
Intestine [35] = assay: Drug uptake in ICR mouse intestine assessed per organ at 370 kBq/100 ul, iv at 30 mins by gamma-counting analysis; type: ADME, organism-based; settings: in vivo, 0.5 h; method in brief: as §2
Intestine [36] = assay: Drug uptake in ICR mouse intestine assessed per organ at 370 kBq/100 ul, iv at 60 mins by gamma-counting analysis; type: ADME, organism-based; settings: in vivo, 1 h; method in brief: as §2
Bone [37] = assay: Drug uptake in ICR mouse bone at 370 kBq/100 ul, iv at 10 mins by gamma-counting analysis; type: ADME, organism-based, Bone element; settings: in vivo; method in brief: as §1
Brain [38] = assay: Drug uptake in ICR mouse brain at 370 kBq/100 ul, iv at 2 mins by gamma-counting analysis; type: ADME, organism-based; settings: in vivo; method in brief: as §1
Liver [39] = assay: Drug uptake in ICR mouse liver at 370 kBq/100 ul, iv at 60 mins by gamma-counting analysis; type: ADME, organism-based; settings: in vivo, 1 h; method in brief: as §1
Heart [40] = assay: Drug uptake in ICR mouse heart at 370 kBq/100 ul, iv at 60 mins by gamma-counting analysis; type: ADME, organism-based; settings: in vivo, 1 h; method in brief: as §1
Stomach [41] = assay: Drug uptake in ICR mouse stomach assessed per organ at 370 kBq/100 ul, iv at 60 mins by gamma-counting analysis; type: ADME, organism-based; settings: in vivo, 1 h; method in brief: as §3
Brain [42] = assay: Drug uptake in ICR mouse brain at 370 kBq/100 ul, iv at 30 mins by gamma-counting analysis; type: ADME, organism-based; settings: in vivo, 0.5 h; method in brief: as §1
Kidney [43] = assay: Drug uptake in ICR mouse kidney at 370 kBq/100 ul, iv at 30 mins by gamma-counting analysis; type: ADME, organism-based; settings: in vivo, 0.5 h; method in brief: as §1
Blood [44] = assay: Drug uptake in ICR mouse blood at 370 kBq/100 ul, iv at 30 mins by gamma-counting analysis; type: ADME, organism-based; settings: in vivo, 0.5 h; method in brief: as §1
Stomach [45] = assay: Drug uptake in ICR mouse stomach assessed per organ at 370 kBq/100 ul, iv at 30 mins by gamma-counting analysis; type: ADME, organism-based; settings: in vivo, 0.5 h; method in brief: as §2

Drug uptake (Spleen [1]): 2.05 % ID/g | Drug uptake (Kidney [2]): 2.66 % ID/g | Drug uptake (Brain [3]): Not Active | Drug uptake (Lung [4]): 5.53 % ID/g | Drug uptake (Spleen [5]): 1.74 % ID/g | Drug uptake (Intestine [6]): 10.06 %ID | Drug uptake (Stomach [7]): 9.44 %ID | Drug uptake (Kidney [8]): 6.02 % ID/g | Drug uptake (Lung [9]): 1.93 % ID/g | Drug uptake (Brain [10]): 1.26 % ID/g | Drug uptake (Spleen [11]): 2.68 % ID/g | Drug uptake (Blood [12]): 4.25 % ID/g | Drug uptake (Blood [13]): 2.94 % ID/g | Drug uptake (Stomach [14]): 2.96 %ID | Drug uptake (Intestine [15]): 5.69 %ID | Drug uptake (Liver [16]): 9.38 % ID/g | Drug uptake (Bone [17]): 1.33 % ID/g | Ratio (Brain [18]): 1.77 | Drug uptake (Brain [19]): 1.63 % ID/g | logD at 0.05 h [20]: 2.85 | Drug uptake (Lung [21]): 3.11 % ID/g | Drug uptake (Bone [22]): 1.19 % ID/g | Drug uptake (Spleen [23]): 1.49 % ID/g | Drug uptake (Brain [24]): Not Active | Drug uptake (Lung [25]): 3.36 % ID/g | Drug uptake (Liver [26]): 15.22 % ID/g | Drug uptake (Kidney [27]): 4.04 % ID/g | Drug uptake (Heart [28]): 2.16 % ID/g | Drug uptake (Heart [29]): 3.53 % ID/g | Drug uptake (Heart [30]): 1.96 % ID/g | Drug uptake (Liver [31]): 8.16 % ID/g | Ki [32]: 9.3 nM | Drug uptake (Bone [33]): 1.42 % ID/g | Drug uptake (Blood [34]): 6.92 % ID/g | Drug uptake (Intestine [35]): 21.68 %ID | Drug uptake (Intestine [36]): 18.6 %ID | Drug uptake (Bone [37]): 0.86 % ID/g | Drug uptake (Brain [38]): 2.23 % ID/g | Drug uptake (Liver [39]): 4.12 % ID/g | Drug uptake (Heart [40]): 1.85 % ID/g | Drug uptake (Stomach [41]): 8.78 %ID | Drug uptake (Brain [42]): 1.31 % ID/g | Drug uptake (Kidney [43]): 3.12 % ID/g | Drug uptake (Blood [44]): 3.49 % ID/g | Drug uptake (Stomach [45]): 11.46 %ID
Compound: CNc1ccc(-c2nc3ccc(OCCOCCOCC[18F])cc3s2)cn1
